# Bioassay records deposited in PubChem by several laboratories.
# Efflux pump mplx = inhibitors of Candida efflux pumps in yeast, primary screen, S. cerevisiae, Nile Red, multiplex; inhibition, % at 10 µM; 330,000 tested, 0.44% active; S. cerevisiae Candida pump triplex;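 active = plate passing quality check with inhibition over a set limit, or well fluorescence over plate mean plus 4 SD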;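 note: Nile Red retained in pooled yeast measured as flow cytometry median fluorescence; 0% = buffer negative control and 100% = Enniatin B positive control; higher means more Nile Red kept so more efflux inhibition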
# TAG inh = inhibitors of triacylglycerol accumulation, primary screen, cell-based, uHTS, fluorescence, H9c2. H9c2 cells, Nile Red lipid (TAG) fluorescence; cells loaded with 200 µM oleic acid. inhibition, % at 12.5 µM. 230,000 tested, 0.66% active. AID 651582, 2012;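 active = pattern-corrected inhibition of lipid staining of at least 50% with the nuclear-stain viability signal not falling by more than 50%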;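 note: 0% = DMSO wells and 100% = triacsin C control wells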
# MT1-MMP act inh = blockers of MT1-MMP proenzyme processing, primary screen, HT1080 RFP-PRO-GFP cells, GFP/RFP fluorescence; Matrix metalloproteinase-14 (Homo sapiens), P50281; GFP/RFP ratio fluorescence, overnight; percent of plate control window, DMSO zero; GFP/RFP ratio change, % at 20 µM; 360,000 tested, 0.061% active;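 active = GFP/RFP ratio change of at least 30% with cell ATP level not reduced by more than half and red fluorescence within 50% of control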
#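 Material: RFP-PRO-GFP reporter HT1080 cells. Dosing: single-point 20 µM compound, 1% DMSO. Controls: DMSO and RFP-L50D-GFP cell wells. Timing: cells overnight before dosing, compound overnight, 37 °C, 5% CO2. Measure: GFP/RFP fluorescence ratio.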
# HGIII-sPLA2 inh = human group III sPLA2 inhibitors, primary screen, biochemical, QFRET, BODIPY PC-A2 liposome substrate | QFRET BODIPY PC-A2 liposome hydrolysis, fluorescence | inhibition, % at 12.2 µM | 370,000 tested, 0.56% active;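 active = inhibition above mean plus 3 SD of compounds lying within the high and low control bounds, cut at about 19% in these data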;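 note: 0% = median of test compound wells and 100% = no enzyme DMSO wells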
# Target sequence (Q9NZ20 whole entry, looked up): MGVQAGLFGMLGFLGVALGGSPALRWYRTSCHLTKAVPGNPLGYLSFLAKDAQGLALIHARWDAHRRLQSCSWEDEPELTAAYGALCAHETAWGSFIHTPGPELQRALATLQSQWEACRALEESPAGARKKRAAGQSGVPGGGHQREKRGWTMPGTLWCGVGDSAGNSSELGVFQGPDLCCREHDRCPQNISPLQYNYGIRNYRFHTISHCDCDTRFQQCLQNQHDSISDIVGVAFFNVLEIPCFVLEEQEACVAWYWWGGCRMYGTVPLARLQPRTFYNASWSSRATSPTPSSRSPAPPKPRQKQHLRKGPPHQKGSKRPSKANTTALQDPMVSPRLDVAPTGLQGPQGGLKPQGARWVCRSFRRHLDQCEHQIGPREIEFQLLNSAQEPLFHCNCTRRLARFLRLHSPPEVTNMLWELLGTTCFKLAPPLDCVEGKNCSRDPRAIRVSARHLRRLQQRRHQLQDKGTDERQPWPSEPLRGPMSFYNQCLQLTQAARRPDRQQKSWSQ
# Yeast cmpd fluor = counter-screen for efflux pump inhibitors: compound fluorescence; S. cerevisiae AD/pABC3, flow cytometry; shares compounds with Efflux pump mplx; fluorescence ratio to DMSO, % at 10 µM; AID 588517; 1,700 tested, 4% active;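 active = fluorescence ratio to DMSO above its plate's cutoff, the plate mean ratio plus 5 SD, cut at about 210% in these data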;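 note: unstained yeast with no Nile Red so the signal is compound autofluorescence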
# Mdr1 pump inh = inhibitors of Candida albicans Mdr1 efflux, confirmation, flow cytometry, singleplex, Cherry Pick1 set | inhibition, % at 10 µM | AID 588518, 2011 | 1,700 tested, 1% active | shares compounds with Efflux pump mplx | S. cerevisiae AD/CaMDR1, Nile Red efflux; in the data active = inhibition above about 26%;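 note: 0% = DMSO vehicle and 100% = reference inhibitor; higher means more Nile Red retained so more efflux inhibition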
# Cdr2 pump inh = inhibitors of Candida albicans Cdr2 efflux pump, confirmation, S. cerevisiae AD/CaCDR2, flow cytometry, cherry pick 1, singleplex | shares compounds with Efflux pump mplx | Nile Red retention | Nile Red retention ratio vs DMSO, % at 10 µM | 1,700 tested, 4% active | AID 588520, 2011; in the data active = Nile Red retention ratio vs DMSO above about 190%;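 note: higher ratio means more blocking of Cdr2 efflux of the dye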
# Cdr1 pump inh = inhibitors of Candida albicans Cdr1 efflux pump, confirmation, S. cerevisiae AD/CaCDR1, flow cytometry, cherry pick 1, singleplex. Nile Red efflux. 1,700 tested, 1% active. inhibition, % at 10 µM. shares compounds with Efflux pump mplx. AID 588522, 2011;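 active = inhibition above the screen-wide mean plus twice its standard deviation, cut at about 32% in these data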
# TAG conf = triacylglycerol accumulation inhibitors, retest, confirmation, cell-based, single concentration, Nile Red fluorescence, H9c2; shares compounds with TAG inh; H9c2 lipid accumulation; cells loaded with 200 µM oleic acid; inhibition, % at 12.5 µM; 990 tested, 71% active; AID 651629, 2012;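 active = mean inhibition across replicates of 40% or more; inactive = mean inhibition below 40%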;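 note: plate controls were DMSO only wells for no effect and Triacsin C treated wells for full effect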
# MT1-MMP conf = MT1-MMP activation inhibitors, hit retest, confirmation, single concentration, fluorescence, HT1080 RFP-PRO-GFP cells. shares compounds with MT1-MMP act inh. GFP and RFP fluorescence ratio, overnight. inhibition, % at 20 µM. 200 tested, 10% active. AID 652235, 2013;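 active = inhibition of at least 50% in the primary cell screen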
# sPLA2 confirm = human group III sPLA2 inhibitors, confirmation, biochemical, QFRET, triplicate; shares compounds with HGIII-sPLA2 inh; recombinant hGIII-sPLA2, BODIPY PC-A2 QFRET fluorescence; inhibition, % at 12.2 µM; 2,000 tested, 34% active; AID 743280, 2014;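 active = mean inhibition across triplicates above the hit cutoff set in the earlier primary screen, cut at about 19% in these data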;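 note: 0% = enzyme with DMSO and 100% = DMSO wells lacking enzyme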
# 535nm interf = 535nm fluorescence optical interference, confirmation, artefact control for HGIII-sPLA2 inhibitor project, biochemical, QFRET | shares compounds with HGIII-sPLA2 inh | BODIPY FL product fluorescence interference | inhibition, % at 12.2 µM | 2,000 tested, 8.5% active | AID 743282, 2014;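 active = average inhibition above the solvent-only control mean plus 3 SD, cut at about 6% in these data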;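 note: 0% = DMSO with substrate plus product and 100% = DMSO with substrate alone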
# BODIPY interf DR = 535nm fluorescence optical interference, dose response, artefact control for HGIII-sPLA2 inhibitor project, biochemical, QFRET; shares compounds with HGIII-sPLA2 inh; BODIPY FL product fluorescence interference, cell-free; IC50, µM; 240 tested, under 10 active; AID 743455, 2014;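 active = IC50 at or below 10 µM; inactive = IC50 above 10 µM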
# Starred values were filed as active, the others as inactive; x = no result shown; ! = repeats disagree. Shown are actives, neighbours in structure and some others; about 1.3% of the full set was active somewhere.
SMILES,Efflux pump mplx,TAG inh,MT1-MMP act inh,HGIII-sPLA2 inh,others
C[C@H](NC(=O)OCc1ccccc1)C(=O)NC(Cc1ccccc1)P(=O)(Oc1ccccc1)Oc1ccccc1 (stereo not given in full),x,x,x,-17.7,
Cc1cccc(N=Nc2ccc(N(C)C)cc2)c1,0.3,x,7.1,19.5*,sPLA2 confirm=27.3*;535nm interf=4.4
CN1C(=O)C(=Cc2ccc(Sc3ccccc3)o2)C(=O)N(C)C1=O,-0.1,20.7,32.7*,2.1,MT1-MMP conf=3.3
CN1C2CCC1C(C(=O)Oc1ccccc1)C(c1ccc(Cl)cc1)C2 (stereo not given),x,x,x,-5.2,
N#CCC[C@@H]1CC[C@]2(CCCN(Cc3ccccn3)C2)O1,x,x,x,-0.1,
COc1cc2c(cc1OC)-c1c(OC)c(OC)cc3c1[C@H](C2)N(C)CC3,-0.1,-4.0,50.4*,-8.5,MT1-MMP conf=5.3
CCCCCCC(C)(C)c1ccc([C@@H]2C[C@H](O)CC[C@H]2CCCO)c(O)c1,0.2,105.6*,-2.7,-38.6,TAG conf=115.7*
COc1ccc(C2=CC(c3ccc4c(c3)OCO4)c3c(c4ccccc4oc3=O)O2)cc1OC (stereo not given),x,60.7*,-7.0,-4.4,TAG conf=60.5*
CCCCN1CCN(C(=O)COc2cc(=O)n(C)c3ccccc23)CC1,x,x,x,0.0,
CCC(C)N1C(=O)/C(=C\c2ccc(N3CCCCCC3)cc2)C(=O)NC1=S (stereo not given),0.4,x,33.5*,-6.1,MT1-MMP conf=3.1
C/C(=N\N1CCN(C)CC1)c1c(O)[nH]c(=O)[nH]c1=O,0.1,x,-1.6,19.6*,sPLA2 confirm=0.0;535nm interf=-6.3
O=C(NCCN1CCC2(CC1)C(=O)NCN2c1ccccc1)c1ccc(Cl)cc1,x,x,x,1.6,
O=c1[nH]c(O)c(/C=C2/C=CC(c3cc(Cl)ccc3Cl)=N2)c(=O)[nH]1,0.2,6.5,-40.6,19.8*,sPLA2 confirm=17.0;535nm interf=2.2
OCCNc1c2c(nc3ccccc13)CCCC2,0.1,11.5,-6.5,6.3,
C[N+]1=C(/C=C/Nc2ccccc2)C(C)(C)c2ccccc21,0.6,x,37.8*,7.6,MT1-MMP conf=26.3
COc1ccccc1Sc1ccccc1CC(C)N (stereo not given),1.3,x,-4.6,8.7,
CCN1/C(=C/C=C/C2=[N+](CC)c3ccccc3C2(C)C)C(C)(C)c2ccccc21,x,-360.1,15.3,-374.2,
C=C(C=O)CC1CC(O)[C@]2(C)OC3CC4OC5C[C@]6(C)O[C@]7(C)CCC8OC9C[C@]%10(C)OC%11C(C)=CC(=O)OC%11CC%10OC9C[C@@H](C)C8OC7CC6O[C@]5(C)C/C=C\C4OC3CC2O1 (stereo not given in full),x,x,x,-14.8,
CNc1ccc2nc3ccccc3[n+](C)c2c1,6.0*,x,67.3*,4.0,MT1-MMP conf=49.2
CC(=O)C1=C(C)OC2=C(C(=O)CCC2)[C@@]12C(=O)N(C)c1ccccc12,x,x,x,0.0,
CN(C)c1ccc(/C=C/[N+](=O)[O-])cc1,0.0,3.8,2.8,23.2*,sPLA2 confirm=11.6;535nm interf=1.9
Clc1cc(Cl)cc(CN2Cc3ccccc3-n3nncc3C2)c1,x,x,x,4.1,
CCCCn1c(=O)c(C(=O)Nc2ncccc2C)c(O)c2ccccc21,-0.1,-11.2,-3.2,19.8*,sPLA2 confirm=-7.6;535nm interf=-17.3
COc1cc(CC(C)N)c(OC)cc1I (stereo not given),-0.1,12.3,-1.4,23.6*!,sPLA2 confirm=5.9;535nm interf=-12.2
Nc1cncc(C(=O)O)c1,0.0,3.6,-3.7,20.8*!,sPLA2 confirm=-1.6;535nm interf=-8.2
SMILES,Efflux pump mplx,TAG inh,MT1-MMP act inh,HGIII-sPLA2 inh,others
COC(=O)C1=C(c2ccc(OCc3ccccc3)cc2)C[C@@H]2CC[C@H]1N2C(=O)NCc1ccccc1,0.0,-13.1,-3.0,4.5,
CN1CSC(=S)N(C)C1,-0.1,64.5*,-1.6,3.6,TAG conf=64.2*
COc1cccc(-c2ccc3c(c2)C2c4cnnn4-c4ccccc4C(=O)N2CC3)c1 (stereo not given),x,x,x,0.3,
COC(=O)C1=C(c2ccc(OCc3ccccc3)cc2)C[C@@H]2CC[C@H]1N2C(=O)NCc1ccc(C(C)(C)C)cc1,x,69.7*,-9.8,-2.0,TAG conf=74.7*
C[n+]1c2ccccc2nc2ccc(NCCO)cc21,1.8*,x,55.1*,8.2,MT1-MMP conf=37.6
CCC(C)N1C(=O)/C(=C\c2cc3c4c(c2)CCCN4CCC3)C(=O)NC1=S (stereo not given),0.7*,x,-9.0,21.6*,Yeast cmpd fluor=118.0;Mdr1 pump inh=-0.2;Cdr2 pump inh=114.4;Cdr1 pump inh=0.2;sPLA2 confirm=32.8*;535nm interf=4.7;BODIPY interf DR=>122
Cc1cccc(C(C)c2cnc[nH]2)c1C (stereo not given),x,x,x,-3.8,
C=C1C(=O)C(C)=C2C(=O)N3Cc4[nH]c5ccccc5c4CC3(C(=O)OC)C12 (stereo not given),x,x,x,11.1,
Fc1ccc2nc(-c3ccc(CN4CCC(n5nnc6ccccc65)CC4)cc3)c(-c3ccccc3)nc2c1,x,x,x,-0.5,
COc1ccc2[nH]c(C)c(CCNCc3cn(C)c4ccccc34)c2c1,0.0,55.6*,-3.8,-3.0,TAG conf=46.1*
CC(C)C(C(=O)NC(C)(C)C)N1C(=O)CN=C(c2ccccc2)c2ccccc21 (stereo not given),x,x,x,1.7,
